Measured values published in ChEMBL document CHEMBL1149302, “Design, synthesis, and pharmacological characterization of novel, potent NMDA receptor antagonists” (J Med Chem, 2004).
The source made the active and inactive calls. The rule behind the calls is not given here.

What was measured:
Mus musculus [1] = experiment: Anticonvulsant activity in ip dosed DBA/2 mouse assessed as inhibition of tonic extension seizures; format: functional; conditions: DBA/2, ip
Summary of the method: (§1)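 Male DBA/2 mice (6-12 g, 22-26 days old) dosed ip in 100 μL/10 g. Compounds dissolved in 0.1 mM NaOH and brought to pH 7.3-7.7 with phosphate buffer; vehicle water. 45 min after dosing, a 110 dB bell sounded for 60 s or until clonic seizure onset. Seizure scoring: wild running 1, clonus 2, tonic extension 3, respiratory arrest 4. ED50 reported in μmol/kg.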

[2] = Displacement of [3H]kainic acid from rat brain kainate receptor
Summary of the method: (§2)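 Rat brain membranes prepared per Ransom and Stec with modifications. Radioligand binding with 5 nM [3H]AMPA, or 5 nM [3H]kainic acid in the absence of CaCl2. Bound radioactivity measured by scintillation counting. Racemates tested. Values are antilog of log mean of at least three experiments.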

Mus musculus [3] = experiment: Anticonvulsant activity in ip dosed DBA/2 mouse assessed as inhibition of clonic seizures; format: functional; conditions: DBA/2, ip; summary of the method: as §1
[4] = Displacement of [3H]AMPA from rat cortex AMPA receptor; summary of the method: as §2
Glutamate NMDA receptor [5] = experiment: Displacement of [3H]CGP-39653 from rat brain NMDA receptor
Summary of the method: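 Rat brain membranes prepared per Ransom and Stec with modifications. Binding with 2 nM [3H]CGP 39653, with bound radioactivity measured by scintillation counting. Racemates tested. Values are antilog of log mean of at least three experiments.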

[6] = biological target: Metabotropic glutamate receptor 4 (Rattus norvegicus) (UniProt P31423); experiment: Activity at rat mGluR4a expressed in CHO cells at 1 mM; format: cell-based
Metabotropic glutamate receptor 4 (Rattus norvegicus), sequence (P31423 whole entry): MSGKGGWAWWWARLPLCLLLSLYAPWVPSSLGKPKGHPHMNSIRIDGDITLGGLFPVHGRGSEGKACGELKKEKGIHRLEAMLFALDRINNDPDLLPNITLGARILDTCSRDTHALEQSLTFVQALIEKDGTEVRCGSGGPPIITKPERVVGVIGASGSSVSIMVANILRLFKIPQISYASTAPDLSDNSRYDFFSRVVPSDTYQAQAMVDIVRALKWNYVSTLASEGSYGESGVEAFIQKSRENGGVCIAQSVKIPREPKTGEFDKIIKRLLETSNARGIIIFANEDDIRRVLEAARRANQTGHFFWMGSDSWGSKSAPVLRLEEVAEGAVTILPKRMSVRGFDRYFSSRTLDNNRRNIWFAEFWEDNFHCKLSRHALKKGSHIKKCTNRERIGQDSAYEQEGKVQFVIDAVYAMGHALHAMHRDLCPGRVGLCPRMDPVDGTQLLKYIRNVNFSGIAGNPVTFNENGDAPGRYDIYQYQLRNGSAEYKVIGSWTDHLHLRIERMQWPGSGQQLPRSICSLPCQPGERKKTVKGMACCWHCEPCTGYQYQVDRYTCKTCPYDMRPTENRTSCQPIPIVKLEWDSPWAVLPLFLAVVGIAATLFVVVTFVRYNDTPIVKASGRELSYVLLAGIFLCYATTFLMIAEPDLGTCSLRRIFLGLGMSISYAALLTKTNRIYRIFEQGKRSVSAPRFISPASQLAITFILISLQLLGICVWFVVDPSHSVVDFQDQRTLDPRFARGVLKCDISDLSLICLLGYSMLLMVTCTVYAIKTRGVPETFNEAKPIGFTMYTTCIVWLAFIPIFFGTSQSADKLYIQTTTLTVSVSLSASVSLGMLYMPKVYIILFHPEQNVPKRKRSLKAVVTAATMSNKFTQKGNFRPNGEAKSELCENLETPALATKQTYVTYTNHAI
Summary of the method: (§3)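 Rat mGluR1α, mGluR2, mGluR4a and mGluR5a each expressed in CHO cell lines. Compounds tested at 1 mM for both agonist and antagonist activity.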

[7] = biological target: Metabotropic glutamate receptor 5 (Rattus norvegicus) (UniProt P31424); experiment: Activity at rat mGluR5a expressed in CHO cells at 1 mM; format: cell-based; summary of the method: as §3
Metabotropic glutamate receptor 5 (Rattus norvegicus), sequence (P31424 21-1203 limits assumed): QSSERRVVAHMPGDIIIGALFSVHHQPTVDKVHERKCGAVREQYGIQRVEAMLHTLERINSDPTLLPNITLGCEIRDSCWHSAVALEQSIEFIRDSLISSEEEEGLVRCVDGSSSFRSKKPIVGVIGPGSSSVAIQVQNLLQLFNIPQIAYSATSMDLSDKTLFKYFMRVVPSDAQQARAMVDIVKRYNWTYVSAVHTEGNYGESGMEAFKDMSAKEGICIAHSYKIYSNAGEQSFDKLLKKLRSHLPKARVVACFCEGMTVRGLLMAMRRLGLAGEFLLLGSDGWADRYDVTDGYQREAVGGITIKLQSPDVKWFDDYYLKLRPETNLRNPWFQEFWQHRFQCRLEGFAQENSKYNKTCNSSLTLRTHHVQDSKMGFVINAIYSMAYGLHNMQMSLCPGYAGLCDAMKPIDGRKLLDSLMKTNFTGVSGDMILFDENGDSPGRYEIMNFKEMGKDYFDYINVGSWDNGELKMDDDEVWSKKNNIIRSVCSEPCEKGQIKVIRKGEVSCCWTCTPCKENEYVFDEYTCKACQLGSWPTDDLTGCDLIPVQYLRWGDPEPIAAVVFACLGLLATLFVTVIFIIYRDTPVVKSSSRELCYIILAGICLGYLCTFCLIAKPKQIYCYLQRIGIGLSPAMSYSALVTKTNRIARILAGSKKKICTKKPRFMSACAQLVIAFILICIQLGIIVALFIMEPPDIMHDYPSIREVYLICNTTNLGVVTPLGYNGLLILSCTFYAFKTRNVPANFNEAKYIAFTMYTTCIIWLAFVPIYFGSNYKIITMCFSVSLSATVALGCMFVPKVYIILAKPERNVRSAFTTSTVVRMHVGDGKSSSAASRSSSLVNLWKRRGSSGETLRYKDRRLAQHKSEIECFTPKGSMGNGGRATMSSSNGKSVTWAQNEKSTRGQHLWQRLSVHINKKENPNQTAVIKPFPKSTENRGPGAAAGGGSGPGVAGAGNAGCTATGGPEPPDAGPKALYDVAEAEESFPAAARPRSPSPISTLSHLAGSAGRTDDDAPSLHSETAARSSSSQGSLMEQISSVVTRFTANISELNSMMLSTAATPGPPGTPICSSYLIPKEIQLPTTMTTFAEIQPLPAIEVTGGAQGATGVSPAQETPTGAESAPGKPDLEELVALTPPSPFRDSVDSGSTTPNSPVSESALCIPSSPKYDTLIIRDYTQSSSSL

[8] = biological target: Metabotropic glutamate receptor 1 (Rattus norvegicus) (UniProt P23385); experiment: Activity at rat mGluR1 expressed in CHO cells at 1 mM; format: cell-based; summary of the method: as §3
Metabotropic glutamate receptor 1 (Rattus norvegicus), sequence (P23385 19-1199 limits assumed): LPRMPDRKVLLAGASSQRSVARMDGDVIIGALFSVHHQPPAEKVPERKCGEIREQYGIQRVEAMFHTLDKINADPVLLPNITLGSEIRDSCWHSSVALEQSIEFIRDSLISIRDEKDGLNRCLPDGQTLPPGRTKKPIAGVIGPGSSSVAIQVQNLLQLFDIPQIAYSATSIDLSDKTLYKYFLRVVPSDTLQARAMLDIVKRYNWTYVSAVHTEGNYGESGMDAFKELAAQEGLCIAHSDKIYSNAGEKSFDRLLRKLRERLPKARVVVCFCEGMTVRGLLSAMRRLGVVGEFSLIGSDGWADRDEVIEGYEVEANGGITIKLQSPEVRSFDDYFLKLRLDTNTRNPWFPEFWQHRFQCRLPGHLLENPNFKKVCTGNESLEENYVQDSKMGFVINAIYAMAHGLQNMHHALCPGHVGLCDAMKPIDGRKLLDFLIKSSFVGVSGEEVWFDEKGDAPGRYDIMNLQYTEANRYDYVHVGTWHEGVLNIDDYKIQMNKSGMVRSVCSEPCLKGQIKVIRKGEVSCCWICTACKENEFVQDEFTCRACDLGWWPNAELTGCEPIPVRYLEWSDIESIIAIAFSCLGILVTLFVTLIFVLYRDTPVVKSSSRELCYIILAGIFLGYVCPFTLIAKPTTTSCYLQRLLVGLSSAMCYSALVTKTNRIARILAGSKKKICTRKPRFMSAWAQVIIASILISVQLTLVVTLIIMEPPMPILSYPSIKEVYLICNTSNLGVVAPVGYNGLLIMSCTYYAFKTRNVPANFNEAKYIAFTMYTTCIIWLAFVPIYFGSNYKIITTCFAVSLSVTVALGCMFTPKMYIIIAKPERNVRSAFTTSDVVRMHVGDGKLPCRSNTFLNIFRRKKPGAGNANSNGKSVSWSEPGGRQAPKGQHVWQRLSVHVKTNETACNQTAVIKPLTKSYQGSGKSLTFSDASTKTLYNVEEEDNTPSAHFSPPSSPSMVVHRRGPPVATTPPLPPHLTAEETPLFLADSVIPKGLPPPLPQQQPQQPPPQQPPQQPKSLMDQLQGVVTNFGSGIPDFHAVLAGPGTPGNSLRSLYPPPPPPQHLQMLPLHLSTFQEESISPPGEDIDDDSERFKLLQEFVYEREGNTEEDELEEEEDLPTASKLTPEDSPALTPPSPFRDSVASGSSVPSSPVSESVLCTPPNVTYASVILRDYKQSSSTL

[9] = biological target: Metabotropic glutamate receptor 2 (Rattus norvegicus) (UniProt P31421); experiment: Activity at rat mGluR2 expressed in CHO cells at 1 mM; format: cell-based; summary of the method: as §3
Metabotropic glutamate receptor 2 (Rattus norvegicus), sequence (P31421 19-872 limits assumed): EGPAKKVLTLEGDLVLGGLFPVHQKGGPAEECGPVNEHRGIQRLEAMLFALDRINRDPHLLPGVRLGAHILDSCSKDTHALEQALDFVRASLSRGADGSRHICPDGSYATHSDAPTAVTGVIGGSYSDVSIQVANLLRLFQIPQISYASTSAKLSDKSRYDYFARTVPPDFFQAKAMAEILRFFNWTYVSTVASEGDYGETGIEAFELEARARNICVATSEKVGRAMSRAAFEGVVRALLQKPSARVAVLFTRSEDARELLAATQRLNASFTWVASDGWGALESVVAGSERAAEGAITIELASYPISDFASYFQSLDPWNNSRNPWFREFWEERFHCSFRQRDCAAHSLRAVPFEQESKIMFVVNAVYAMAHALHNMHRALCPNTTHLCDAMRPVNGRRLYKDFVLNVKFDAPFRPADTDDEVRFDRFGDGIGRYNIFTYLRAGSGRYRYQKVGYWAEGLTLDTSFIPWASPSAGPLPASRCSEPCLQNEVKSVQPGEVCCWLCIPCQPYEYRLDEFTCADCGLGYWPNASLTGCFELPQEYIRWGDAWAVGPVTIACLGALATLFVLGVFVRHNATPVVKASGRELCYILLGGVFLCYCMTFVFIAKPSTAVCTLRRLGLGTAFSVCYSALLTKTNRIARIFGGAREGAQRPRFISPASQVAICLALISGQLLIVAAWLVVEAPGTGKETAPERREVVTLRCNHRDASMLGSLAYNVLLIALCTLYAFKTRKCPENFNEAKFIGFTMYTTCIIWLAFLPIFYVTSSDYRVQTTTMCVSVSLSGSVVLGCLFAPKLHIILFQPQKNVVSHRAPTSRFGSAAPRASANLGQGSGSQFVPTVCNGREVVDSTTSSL

Rattus norvegicus [10] = organism: Rattus norvegicus; experiment: Activity at AMPA receptor in rat cortical slice assessed as antagonism of 5 uM AMPA-induced response; format: functional
[11] = Activity at NMDA receptor in rat corticle slice assessed as antagonism of 10 uM NMDA-induced response; format: functional
Summary of the method: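 Modified rat cortical wedge preparation; depolarizing responses induced by NMDA (10 μM) recorded and antagonism measured. Racemates tested. Values are antilog of the log mean of at least three individual experiments, with ±SEM on a logarithmic distribution.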

Mus musculus [12] = experiment: Induction of sedation in DBA/2 mouse at 100 […], ip; format: functional, organism-based
Rattus norvegicus [13] = organism: Rattus norvegicus; experiment: Activity at Kainate receptor in rat cortical slice assessed as antagonism of 5 uM kainic acid-induced response; format: functional
Mus musculus [14] = experiment: Reduction of locomotor activity in DBA/2 mouse at 100 […], ip; format: functional, organism-based
Glutamate NMDA receptor [15] = experiment: Displacement of [3H]CPP from rat brain NMDA receptor

Row | IC50 [2] | IC50 [4] | Ki (Glutamate NMDA receptor [5]) | Activity [6] | Activity [7] | Activity [8] | Activity [9] | Activity (Rattus norvegicus [10]) | IC50 [11] | Activity (Rattus norvegicus [13]) | Ki (Glutamate NMDA receptor [15]) | SMILES | ED50 (Mus musculus [1]) | ED50 (Mus musculus [3]) | Activity (Mus musculus [12]) | Activity (Mus musculus [14])
1 | > 100 µM | 12 µM | 79 µM | inactive | inactive | inactive | inactive | – | – | – | – | CC1(C)ON=C(C(=O)O)[C@H]1C[C@H](N)C(=O)O (relative stereo) | – | – | – | –
2 | > 100 µM | > 100 µM | 0.21 µM | inactive | inactive | inactive | inactive | inactive | 14.2 µM | inactive | – | N[C@@H](C[C@@H]1CC(C(=O)O)=NO1)C(=O)O (relative stereo) | 13.9 µmol/kg | 17.9 µmol/kg | Active | Active
3 | > 100 µM | > 100 µM | 0.96 µM | inactive | inactive | inactive | inactive | – | – | – | – | N[C@H](C[C@@H]1CC(C(=O)O)=NO1)C(=O)O (relative stereo) | 19.7 µmol/kg | 29.9 µmol/kg | – | –

Continued, molecule first:

Row | SMILES | IC50 [2] | IC50 [4] | Ki (Glutamate NMDA receptor [5]) | Activity [6] | Activity [7] | Activity [8] | Activity [9] | Activity (Rattus norvegicus [10]) | IC50 [11] | Activity (Rattus norvegicus [13]) | Ki (Glutamate NMDA receptor [15]) | ED50 (Mus musculus [1]) | ED50 (Mus musculus [3]) | Activity (Mus musculus [12]) | Activity (Mus musculus [14])
4 | N[C@@]1(C(=O)O)C[C@@H]2ON=C(C(=O)O)[C@@H]2C1 (racemic) | > 100 µM | > 100 µM | 0.37 µM | – | – | – | – | – | – | – | – | 22 µmol/kg | 28 µmol/kg | – | –
5 | CC1(C)ON=C(C(=O)O)[C@H]1C[C@@H](N)C(=O)O (relative stereo) | > 100 µM | > 100 µM | > 100 µM | inactive | inactive | inactive | inactive | – | – | – | – | – | – | – | –
6 | O=C(O)C1CN(C/C=C/P(=O)(O)O)CCN1 (single isomer, unassigned; (-)) | – | – | – | – | – | – | – | – | – | – | 0.04 µM | 1.3 µmol/kg | 3.5 µmol/kg | – | –
7 | O=C1NC(=O)C(c2ccccc2)(c2ccccc2)N1 [PHENYTOIN] | – | – | – | – | – | – | – | – | – | – | – | 7.3 µmol/kg | 9.1 µmol/kg | – | –
